The subject of one data set is HEK293. The data set can be described thus: Photocytotoxicity against mouse FAP expressing HEK293 cells assessed as reduction of cell viability at 4 uM in presence of 2 J cm'-2 radiation by MTT assay. The format is functional, Homo sapiens. The method, boiled down:
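HEK-mFAP and HEK-Vector cells, 2.5×10^4 per well, grown 2 days, then incubated 24 h with compound diluted in FBS-free DMEM (DMSO/Tween 80 formulation) at 8 or 4 µM. Cells rinsed and refed, then irradiated with a 670 nm laser at 130 mW cm⁻², 16 s (2 J cm⁻²) or kept dark. Incubated overnight; MTT 2 h, SDS/HCl solubilization, absorbance read at 570 nm.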
A general note: Tetrazolium dyes change colour on reduction, which living cells bring about.

Substrate in data set [1]: C=Cc1c(C)c2cc3nc(c4c5[nH]c(cc6nc(cc1[nH]2)C(C)=C6CC)c(C)c5C(=O)C4)[C@@H](CCC(=O)N[C@H](C(=O)N[C@@H](CO)C(=O)NCC(=O)N1CCC[C@H]1C(=O)N[C@@H](CC(N)=O)C(=O)N[C@@H](CCC(N)=O)C(=O)N[C@@H](CCC(=O)O)C(=O)N[C@@H](CCC(N)=O)C(=O)N[C@@H](CCCCNOC(=O)CCCN(C)c1ccc(/N=N/c2cccc4nc5ccc(N(CC)CC)cc5[n+](-c5ccccc5)c24)cc1)C(N)=O)[C@@H](C)O)[C@@H]3C
The data set can be described thus: Activity of mouse FAP assessed as enzyme mediated drug cleavage by measuring increase in fluorescence intensity. The essentials: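 Purified murine FAP (2 µg) with substrate at 0.1–6 µM in 1 mL 0.12 M NaCl/0.12 M TRIS pH 7.37 (substrate first dissolved in DMSO/Tween 80), 37 °C. Fluorescence followed continuously at ex 650/em 675 nm; excess mFAP (10 µg) added after 1 h. Initial rates (10% depletion), triplicate; Vmax, Km, kcat and kcat/Km from nonlinear Michaelis–Menten fit.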

Peptide text beside a SMILES is read from it. * marks the point of attachment. Pyropheophorbide(a) = C=Cc1c(C)c2cc3nc(c4c5[nH]c(cc6nc(cc1[nH]2)C(C)=C6CC)c(C)c5C(=O)C4)[C@@H](CCC(=O)*)[C@@H]3C

Consider `C=Cc1c(C)c2cc3nc(c4c5[nH]c(cc6nc(cc1[nH]2)C(C)=C6CC)c(C)c5C(=O)C4)[C@@H](CCC(=O)N[C@H](C(=O)N[C@@H](CO)C(=O)NCC(=O)N1CCC[C@H]1C(=O)N[C@@H](CC(N)=O)C(=O)N[C@@H](CCC(N)=O)C(=O)N[C@@H](CCC(=O)O)C(=O)N[C@@H](CCC(N)=O)C(=O)N[C@@H](CCCCN)C(N)=O)[C@@H](C)O)[C@@H]3C` ({Pyropheophorbide(a)}-TSGPNQEQK-NH2), for which the Activity in the data set with HEK293 amounted to 40%.

B1: Prolyl endopeptidase FAP (Mus musculus), P97321 (protein)
chain: MKTWLKTVFGVTTLAALALVVICIVLRPSRVYKPEGNTKRALTLKDILNGTFSYKTYFPNWISEQEYLHQSEDDNIVFYNIETRESYIILSNSTMKSVNATDYGLSPDRQFVYLESDYSKLWRYSYTATYYIYDLQNGEFVRGYELPRPIQYLCWSPVGSKLAYVYQNNIYLKQRPGDPPFQITYTGRENRIFNGIPDWVYEEEMLATKYALWWSPDGKFLAYVEFNDSDIPIIAYSYYGDGQYPRTINIPYPKAGAKNPVVRVFIVDTTYPHHVGPMEVPVPEMIASSDYYFSWLTWVSSERVCLQWLKRVQNVSVLSICDFREDWHAWECPKNQEHVEESRTGWAGGFFVSTPAFSQDATSYYKIFSDKDGYKHIHYIKDTVENAIQITSGKWEAIYIFRVTQDSLFYSSNEFEGYPGRRNIYRISIGNSPPSKKCVTCHLRKERCQYYTASFSYKAKYYALVCYGPGLPISTLHDGRTDQEIQVLEENKELENSLRNIQLPKVEIKKLKDGGLTFWYKMILPPQFDRSKKYPLLIQVYGGPCSQSVKSVFAVNWITYLASKEGIVIALVDGRGTAFQGDKFLHAVYRKLGVYEVEDQLTAVRKFIEMGFIDEERIAIWGWSYGGYVSSLALASGTGLFKCGIAVAPVSSWEYYASIYSERFMGLPTKDDNLEHYKNSTVMARAEYFRNVDYLLIHGTADDNVHFQNSAQIAKALVNAQVDFQAMWYSDQNHGISSGRSQNHLYTHMTHFLKQCFSLSD
On to B1, for which, in data set [1], the Km is 1.02 µM, the Vmax came out at 36 pmol/min and the kcat came out at 0.0292 s⁻¹.

What is called Km is the substrate concentration at which the rate is half of its maximum. The term Vmax denotes the rate approached at saturating substrate. As usually defined, the kcat is the maximal rate divided by the concentration of active sites.

The values above are taken from ChEMBL document CHEMBL1140867, “Photodynamic molecular beacon triggered by fibroblast activation protein on cancer-associated fibroblasts for diagnosis and treatment of epithelial cancers” (J Med Chem, 2009).
